{"data": "Published values of several laboratories", "organism": "Pseudomonas aeruginosa", "observed": "microbial growth", "note": "Protocols differ between the studies behind these lines."}
{"SMILES": "COc1c(C)c(OC)c(C(=O)/C=C/c2ccccc2)c(OC)c1C", "method": "broth dilution", "strain": "ATCC27853", "MIC": "5000 µg/mL"}
{"SMILES": "CCCCCCC/C=C/C(=O)N1C(=O)/C(=C(/C)O)C(=O)C1CCCCN (stereo not shown)", "strain": "PA01", "MIC": "> 200 µg/mL"}
{"SMILES": "O=c1[nH]cc(F)c(=O)[nH]1", "method": "broth dilution", "time": "24 h", "MIC": "4 µg/mL"}
{"SMILES": "CN(C)[C@@H]1C(O)=C(C(N)=O)C(=O)[C@@]2(O)C(O)=C3C(=O)c4c(cc5ccc(-c6cccnc6)cc5c4O)C[C@H]3C[C@@H]12", "method": "broth dilution", "strain": "ATCC27853", "MIC": "32 µg/mL"}
{"SMILES": "Cc1ccc2nc(-c3ccc([N+](=O)[O-])cc3)n(Cc3ccccc3)c2c1", "method": "broth dilution", "strain": "ATCC27853", "MIC": "128 µg/mL"}
{"SMILES": "O=C(Cc1ccc(O)c(O)c1)NCCCCCCCC[P+](c1ccccc1)(c1ccccc1)c1ccccc1.[Br-]", "method": "broth dilution", "strain": "ATCC27853", "time": "18 h", "MIC": "> 32 µg/mL"}
{"SMILES": "CN(C)[C@@H]1C(O)=C(C(N)=O)C(=O)[C@@]2(O)C(O)=C3C(=O)c4c(O)cncc4C[C@H]3C[C@@H]12.Cl.Cl", "method": "broth dilution", "strain": "ATCC27853", "MIC": "8 µg/mL"}
{"SMILES": "Cn1cc(NC(=O)C(CC(N)=O)NC(=O)c2ccc(NC(=O)c3ccc(C#N)cc3)cc2)cc1-c1nc2ccc(C(=O)Nc3ccc(C(=O)O)cc3)c(O)c2[nH]1 (stereo not shown)", "strain": "PA14", "MIC": "> 64 µg/mL"}
{"SMILES": "CC1=NN(CNC(=O)c2ccccc2)C(=O)C1=NNn1c(-c2ccccc2)nc2ccccc2c1=O", "method": "broth dilution", "time": "24 h", "MIC": "51.9 µM"}
{"SMILES": "NC1CCCCc2c1[nH]c1ccc(Cl)c(Cl)c21 (stereo not shown)", "method": "broth dilution", "strain": "PAO1", "time": "18 h", "MIC": "256 µg/mL"}
{"SMILES": "CN(C)CC(C)(C)CNc1nc(Cl)c2c(c1O)C(=O)C1=C(O)[C@]3(O)C(=O)C(C(N)=O)=C(O)[C@@H](N(C)C)[C@@H]3C[C@@H]1C2.Cl", "method": "broth dilution", "strain": "ATCC27853", "MIC": "32 µg/mL"}
{"SMILES": "O=C1NN=C(N=Cc2ccc(O)cc2O)C1=NNn1c(-c2ccccc2)nc2ccccc2c1=O", "method": "broth dilution", "time": "24 h", "MIC": "53.5 µM"}
{"SMILES": "Brc1ccc(NCc2ccc(Oc3ccccn3)cc2)cc1", "MIC": "> 25 µg/mL"}
{"SMILES": "Cc1ccc(C)n1-c1ccc(-c2nnc(-c3cccc([N+](=O)[O-])c3)[nH]2)cc1", "method": "broth dilution", "strain": "ATCC10145", "time": "18 h", "MIC": "250 µg/mL"}
{"SMILES": "CN(C)[C@@H]1C(O)=C(C(N)=O)C(=O)[C@@]2(O)C(O)=C3C(=O)c4c(cc5ccc(CN6CC(F)(F)C6)cc5c4O)C[C@H]3C[C@@H]12", "method": "broth dilution", "strain": "ATCC27853", "MIC": "32 µg/mL"}
{"SMILES": "Cc1ccc2nc(-c3ccc([N+](=O)[O-])cc3)n(Cc3ccc(Cl)cc3)c2c1", "method": "broth dilution", "strain": "ATCC27853", "MIC": "256 µg/mL"}
{"SMILES": "CC1(C)S[C@@H]2[C@H](NC(=O)[C@H](N)c3ccccc3)C(=O)N2[C@H]1C(=O)O", "MIC": "> 200 µg/mL"}
{"SMILES": "CC(C)Oc1c(NC(=O)c2ccc(NC(=O)[C@H](CC(N)=O)NC(=O)c3ccc(NC(=O)c4cccc([N+](=O)[O-])c4)cc3)cc2)ccc(C(=O)Nc2ccc(C(=O)O)cc2)c1O", "strain": "PA14", "MIC": "> 64 µg/mL"}
{"SMILES": "COc1c(C)c(OS(=O)(=O)c2ccc3ccccc3c2)c(C)c(OS(=O)(=O)c2ccc3ccccc3c2)c1C(=O)/C=C/c1ccccc1", "method": "broth dilution", "strain": "ATCC27853", "MIC": "5000 µg/mL"}
{"SMILES": "O=[N+]([O-])c1ccc(-c2nc3cc(Cl)ccc3[nH]2)o1", "method": "broth dilution", "strain": "ATCC27853", "MIC": "> 64 µg/mL"}
{"SMILES": "CCCCCCC/C=C/C(=O)N1C(=O)/C(=C(\\O)c2ccc(F)cc2)C(=O)C1CC(C)C (stereo not shown)", "strain": "PA01", "MIC": "> 200 µg/mL"}
{"SMILES": "CC(C)Oc1c(NC(=O)c2ccc(NC(=O)[C@H](CC(N)=O)NC(=O)c3ccc(NC(=O)Cc4ccc(C#N)cc4)cc3)cc2)ccc(C(=O)Nc2ccc(C(=O)O)cc2)c1O", "strain": "PA14", "MIC": "> 64 µg/mL"}
{"SMILES": "CN(C)c1cc(CNCC(C)(C)C)c(O)c2c1C[C@H]1C[C@H]3[C@H](N(C)C)C(O)=C(C(N)=O)C(=O)[C@@]3(O)C(O)=C1C2=O", "method": "broth dilution", "strain": "ATCC27853", "MIC": "> 32 µg/mL"}
{"SMILES": "Cn1c(SCc2ccc(Cl)cc2)nnc1-c1cncc(C#Cc2ccccc2)c1", "MIC": "≥ 20 µg/mL"}
{"SMILES": "O=c1cc(-c2ccccc2)oc2cc(O)c(O)c(O)c12", "method": "broth dilution", "strain": "PAO1", "MIC": "256 µg/mL"}
{"SMILES": "Cc1ccc(NCc2ccc(Oc3ccccn3)cc2)cc1", "MIC": "> 50 µg/mL"}
{"SMILES": "Cc1cc(C)n(C(=O)c2ccc(-n3c(C)ccc3C)cc2)n1", "method": "broth dilution", "strain": "ATCC10145", "time": "18 h", "MIC": "250 µg/mL"}
{"SMILES": "CC(C)Oc1c(NC(=O)c2ccc(NC(=O)[C@H](CC(N)=O)NC(=O)c3ccc(CNC(=O)c4ccc(C#N)cc4)cc3)cc2)ccc(C(=O)Nc2ccc(C(=O)O)cc2)c1O", "strain": "PA14", "MIC": "> 64 µg/mL"}
{"SMILES": "CC1(C)SC2C(NC(=O)C(NC(=O)C3=C(O)C4(CC4)NC3=O)c3ccccc3)C(=O)N2C1C(=O)O (stereo not shown)", "MIC": "25 µg/mL"}
{"SMILES": "CCn1cc(C(=O)O)c(=O)c2cc(F)c(N3CCNCC3)cc21", "method": "broth dilution", "strain": "ATCC9027", "MIC": "2 µM"}
{"SMILES": "NC[C@H]1O[C@H](O[C@H]2[C@H](O)[C@@H](O[C@H]3O[C@H](CO)[C@@H](O)[C@H](N)[C@H]3O)[C@H](N)C[C@@H]2N)[C@H](N)C[C@@H]1O", "method": "broth dilution", "MIC": "13 µM"}
{"SMILES": "CC(C)Oc1c(NC(=O)c2ccc(NC(=O)[C@H](CC(N)=O)NC(=O)c3ccc(NC(=O)c4ccc([N+](=O)[O-])c5cccnc45)cc3)cc2)ccc(C(=O)Nc2ccc(C(=O)O)cc2)c1O", "strain": "PA14", "MIC": "> 64 µg/mL"}
{"SMILES": "N=C(N)NN=Cc1ccc(OC/C=C\\COc2ccc(C=NNC(=N)N)cc2)cc1", "strain": "PA14", "time": "16 h", "MIC": "≤ 51 µg/mL"}
{"SMILES": "CC(C)Oc1c(NC(=O)c2ccc(NC(=O)[C@H](CC(N)=O)NC(=O)c3ccc(NC(=O)c4cccc(N)c4)cc3)cc2)ccc(C(=O)Nc2ccc(C(=O)O)cc2)c1O", "strain": "PA14", "MIC": "> 64 µg/mL"}
{"SMILES": "C[C@@H](O)[C@H]1C(=O)N2C(C(=O)O)=C(S[C@@H]3CN[C@H](C(=O)N(C)C)C3)[C@H](C)[C@H]12", "method": "broth dilution", "strain": "ATCC27853", "MIC": "0.25 µg/mL"}
{"SMILES": "CC(C)Oc1c(NC(=O)c2ccc(NC(=O)[C@H](CC(N)=O)NC(=O)c3ccc(NC(=O)c4ccc([N+](=O)[O-])c(OC(C)C)c4O)cc3)cc2)ccc(C(=O)Nc2ccc(C(=O)O)cc2)c1O", "strain": "PA14", "MIC": "> 64 µg/mL"}
{"SMILES": "Cc1ncc(O)c2c1C[C@H]1C[C@H]3[C@H](N(C)C)C(O)=C(C(N)=O)C(=O)[C@@]3(O)C(O)=C1C2=O.Cl.Cl", "method": "broth dilution", "strain": "ATCC27853", "MIC": "16 µg/mL"}
